CHO parental Ca – signal in parental CHO cells, OX1R antagonist counter-screen. parental CHO-K1, ATP-induced calcium, Fluo-8 fluorescence. inhibition, % at 5.6 µM. actives 0.63% (n = 330,000). AID 463079;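 active = inhibition above that plate's mean sample inhibition plus 3 SD, cut at about 26% in these data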;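 also: 0% = ATP-challenged DMSO wells and 100% = DMSO wells without ATP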
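Assay system: parental CHO cells; Read-out basis: percent inhibition of ATP-evoked calcium rise, normalized to controls; Benchmarks: ATP and no-ATP DMSO wells; Compound dosing: single nominal dose of 5.6 µM per compound; Signal: Fluo-8 calcium dye fluorescence; Also added: ATP as calcium-mobilizing challenge; Repeats: singlicate.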
OX1R antag-1 – antagonists of human orexin 1 receptor | actives 0.43% (n = 330,000) | CHO/OX1R cells, Fluo-8 calcium fluorescence, orexin A | O43613 | inhibition, % at 5 µM | AID 434989;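 active = inhibition above its plate's threshold, mean inhibition of all tested compounds on the plate plus 3 SD, cut at about 37% in these data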;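 also: 0% = orexin A challenge wells and 100% = SB-334867-A antagonist wells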
Target sequence (O43613 whole entry, looked up): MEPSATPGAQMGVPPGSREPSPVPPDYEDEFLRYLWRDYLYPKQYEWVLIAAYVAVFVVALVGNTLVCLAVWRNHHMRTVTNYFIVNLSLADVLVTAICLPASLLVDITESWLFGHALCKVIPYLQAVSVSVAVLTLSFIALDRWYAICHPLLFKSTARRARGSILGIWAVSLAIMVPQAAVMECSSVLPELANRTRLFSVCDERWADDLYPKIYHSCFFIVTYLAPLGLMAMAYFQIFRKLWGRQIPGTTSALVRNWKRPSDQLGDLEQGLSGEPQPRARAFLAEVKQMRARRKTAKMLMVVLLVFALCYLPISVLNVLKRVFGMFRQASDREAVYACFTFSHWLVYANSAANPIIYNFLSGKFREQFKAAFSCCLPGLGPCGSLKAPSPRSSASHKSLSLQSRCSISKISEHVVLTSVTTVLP
M1 ag parental – counter-screen for M1 agonists: effect in parental CHO-K1 cells; activation, % at 3 µM; actives 0.48% (n = 360,000); AID 602248; Fluo-8 calcium fluorescence; scaled to maximal ATP response, vehicle zero; in the data active = activation above about 15%;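 also: untransfected CHO-K1 host cells lacking M1 receptor as counterscreen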
CHO-K1 Ca antag – counter-screen for M1 antagonists: effect in parental CHO-K1 cells; actives 0.6% (n = 360,000); AID 602250; inhibition, % at 3 µM; ATP-induced calcium, Fluo-8 fluorescence;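 active = inhibition above a per-plate cutoff, the plate's mean sample inhibition plus 3 SD, cut at about 24% in these data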;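 also: 0% = DMSO plus EC80 ATP and 100% = DMSO alone without ATP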
CHO-K1 Ca PAM – nonselective activator or artifact in parental CHO-K1 calcium assay; actives 0.02% (n = 360,000); AID 602247; ATP EC20, Fluo-8 calcium fluorescence; 0% at ATP EC20, 100% at ATP max; activation, % at 3 µM;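 active = activation above the run cutoff, the mean activation of all test compounds plus 3 SD, cut at about 40% in these data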;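 also: peak over basal fluorescence ratio in a 140 s read after ATP addition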
OX1R antag-2 – OX1R (human) antagonism; actives 1.8% (n = 330,000); inhibition, % at 6.6 µM; O43613; OX1R-expressing cells, FRET antagonist read-out; in the data active = inhibition mostly above about 38%, no sharp cut-off; inactive = mostly below about 40%;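 also: 0% = agonist challenge alone and 100% = reference antagonist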
Active calls of the source: *. Sampled rows, rich in hits. Any-hit rate of the full collection: about 2.9%.

For CCN1CCN(S(=O)(=O)c2ccc(Cl)c(C(=O)N(C)Cc3ccccc3)c2)CC1 the results were CHO parental Ca -21.2, OX1R antag-1 -34.1, M1 ag parental 0.2, CHO-K1 Ca antag 23.7*, CHO-K1 Ca PAM 17.4 and OX1R antag-2 4.8.
Cc1nnsc1C(=O)NC1CCCc2c1cnn2-c1ccc(F)cc1F (stereo unspecified) was read as CHO parental Ca 20.7, OX1R antag-1 -0.7, M1 ag parental 10.2, CHO-K1 Ca antag 14.7, CHO-K1 Ca PAM -14.4 and OX1R antag-2 24.9.
`O=c1cc(-c2cccnc2)oc2c1ccc1ccccc12` gave CHO parental Ca -2.7, OX1R antag-1 -12.2, M1 ag parental 3.7, CHO-K1 Ca antag -0.6, CHO-K1 Ca PAM 16.4 and OX1R antag-2 36.4*.
`COc1ccc(Cn2c(=N)c(C(=O)NC3CCCCC3)cc3c(=O)n4ccccc4nc32)cc1` gave CHO parental Ca -7.0, OX1R antag-1 -31.5, M1 ag parental 0.6, CHO-K1 Ca antag -4.2, CHO-K1 Ca PAM 7.2 and OX1R antag-2 21.9.
For COc1ccc(C(NC(=O)C(C)C)c2ccc3cccnc3c2O)cc1 (stereo unspecified) the results were CHO parental Ca -16.5, OX1R antag-1 -31.9, M1 ag parental 0.8, CHO-K1 Ca antag -20.5, CHO-K1 Ca PAM 20.2 and OX1R antag-2 18.0.
Screening COC(=O)C1CCC(=O)N1C(c1ccc(OC)cc1)c1cc(OC)c(OC)c(OC)c1 (stereo unspecified) returned M1 ag parental 1.0, CHO-K1 Ca antag -21.8 and CHO-K1 Ca PAM 20.0.
Screening CCc1noc(C)c1C(=O)Nc1cccc(S(=O)(=O)N(C)c2ccccc2)c1 returned CHO parental Ca 4.5, OX1R antag-1 -16.9, M1 ag parental 1.6, CHO-K1 Ca antag -1.4, CHO-K1 Ca PAM -1.4 and OX1R antag-2 14.6.
`COC(=O)CC1C(=O)NCCN1C(=O)CSc1nc2ccc([N+](=O)[O-])cc2s1` (stereo unspecified) gave CHO parental Ca -9.9, OX1R antag-1 -10.8, M1 ag parental 1.0, CHO-K1 Ca antag -4.3, CHO-K1 Ca PAM 6.2 and OX1R antag-2 71.4*.
COc1ccc(N(CC(=O)N2CCc3ccccc3C2)S(=O)(=O)c2c(C)nn(C)c2C)cc1 was read as CHO parental Ca -18.4, OX1R antag-1 -25.4, M1 ag parental 1.4, CHO-K1 Ca antag 4.3, CHO-K1 Ca PAM 4.5 and OX1R antag-2 41.8*.
Cc1cc(C(=O)NC2CCCc3c2cnn3-c2cccc(C)c2C)n(C)n1 (stereo unspecified) was read as CHO parental Ca 54.6*, OX1R antag-1 24.6, M1 ag parental 13.2, CHO-K1 Ca antag 29.6*, CHO-K1 Ca PAM -19.7 and OX1R antag-2 53.9.
`CC(C)C(=O)N1CCN(c2ccc(NC(=O)c3ccc([N+](=O)[O-])o3)cc2)CC1` gave CHO parental Ca -2.1, OX1R antag-1 -8.7, M1 ag parental 8.1, CHO-K1 Ca antag -3.6, CHO-K1 Ca PAM 18.9 and OX1R antag-2 46.0*.
CCOC(=O)/C(=C/C=C1\Sc2cc(OCC)c(OCC)cc2N1CC)C(C)=O was read as CHO parental Ca 84.9*, OX1R antag-1 108.0*, M1 ag parental 45.6*, CHO-K1 Ca antag 30.4*, CHO-K1 Ca PAM -15.3 and OX1R antag-2 25.9.
For NC(=O)c1nsc(C(=O)N(c2ccc3c(c2)OCO3)C(C(=O)NCC2CCCO2)c2ccc(F)cc2)c1N (stereo unspecified) the results were CHO parental Ca -18.1, OX1R antag-1 -25.2, M1 ag parental 2.8, CHO-K1 Ca antag -15.5, CHO-K1 Ca PAM 8.9 and OX1R antag-2 5.5.
O=C(OCC(=O)N1CCCC1)c1ccc(Cl)c([N+](=O)[O-])c1 was read as CHO parental Ca -2.0, OX1R antag-1 0.7, M1 ag parental 1.6, CHO-K1 Ca antag -7.2, CHO-K1 Ca PAM 17.6 and OX1R antag-2 65.0*.
`COc1cc2cc(C(=O)NCCc3c[nH]c4ccccc34)c(N)nc2cc1OC` gave M1 ag parental 18.9*, CHO-K1 Ca antag 22.0 and CHO-K1 Ca PAM -9.9.
For Cc1cccc(NC(=S)/N=C(\N)Nc2nc(C)c3ccccc3n2)c1 the results were CHO parental Ca -8.1, OX1R antag-1 12.4, M1 ag parental 0.6, CHO-K1 Ca antag -7.7, CHO-K1 Ca PAM 9.4 and OX1R antag-2 75.8*.
Screening CC(=O)Nc1ncc(Cc2cccc(Cl)c2Cl)s1 returned CHO parental Ca -1.9, OX1R antag-1 -10.4, M1 ag parental 0.5, CHO-K1 Ca antag -0.8, CHO-K1 Ca PAM 20.9 and OX1R antag-2 16.4.
Screening Cc1ccc(-n2nc(C)c(/C=N/n3c(C)n[nH]c3=S)c2Cl)cc1 returned CHO parental Ca -18.0, OX1R antag-1 -7.3, M1 ag parental 1.0, CHO-K1 Ca antag -19.1, CHO-K1 Ca PAM 16.8 and OX1R antag-2 -3.1.
C=CCSc1nsc(NC(=O)Nc2ccc(F)cc2)n1 was read as CHO parental Ca 50.7*, OX1R antag-1 -1.1, M1 ag parental 14.0, CHO-K1 Ca antag 25.1*, CHO-K1 Ca PAM 12.5 and OX1R antag-2 70.1*.
Screening CC1=C/C(=N\OC(=O)/C=C/c2ccccc2)C(C)=CC1=O returned CHO parental Ca -4.1, OX1R antag-1 -12.3, M1 ag parental -0.1, CHO-K1 Ca antag 28.2*, CHO-K1 Ca PAM -3.6 and OX1R antag-2 10.5.
For COc1ccc2c(c1)C=C(CN1CCC(CO)(CCc3ccccc3)CC1)CO2 the results were CHO parental Ca -6.2, OX1R antag-1 -27.0, M1 ag parental 1.1, CHO-K1 Ca antag -0.5, CHO-K1 Ca PAM -0.6 and OX1R antag-2 8.1.
CC(Sc1nc(N)cc(=O)[nH]1)C(=O)Nc1sc2c(c1C#N)CCCC2 (stereo unspecified) was read as CHO parental Ca 34.3*, OX1R antag-1 30.9, M1 ag parental 0.8, CHO-K1 Ca antag 29.5*, CHO-K1 Ca PAM -15.6 and OX1R antag-2 11.1.
`COc1cc(CN(C2CC2)S(=O)(=O)c2ccccc2Br)cc(OC)c1` gave CHO parental Ca -47.7, OX1R antag-1 16.4, M1 ag parental 2.0, CHO-K1 Ca antag -16.5, CHO-K1 Ca PAM 32.7 and OX1R antag-2 27.7.
For O=C(NCCc1ccc(Cl)cc1)C1=CC=CN2CCS(=O)(=O)N=C12 the results were CHO parental Ca -15.7, OX1R antag-1 -15.8, M1 ag parental 0.2, CHO-K1 Ca antag -6.8, CHO-K1 Ca PAM 12.6 and OX1R antag-2 3.1.
For CCCCCN(C(=O)CCC(=O)OCC(=O)N(CC#N)c1ccccc1)c1c(N)n(CCCC)c(=O)[nH]c1=O the results were CHO parental Ca 4.3, OX1R antag-1 -15.2, M1 ag parental 0.9, CHO-K1 Ca antag -7.1, CHO-K1 Ca PAM 7.8 and OX1R antag-2 16.1.

Bioassay records (PubChem)
